These results are taken from ChEMBL document CHEMBL5143677, “Small molecule NSAID derivatives for impairing powerhouse in cancer cells” (Bioorg Med Chem, 2022).

Active and inactive are the calls of the source. No cut-off for these calls is given here.

Data set [1] concerns MCF7. Nature of the data set: Induction of mitochondrial outer membrane damage in human MCF7 cells assessed as increase in mitochondrial depolarization by measuring increase in green fluorescence measured after 24 hrs by JC1 dye based confocal microscopy. The format is cell-based. A digest of the protocol:
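MCF7 cells treated 24 h, then incubated with JC1 (green monomer emission 525 nm, red aggregate 590 nm); confocal imaging, depolarization expressed as J-monomer:J-aggregate ratio versus non-treated control.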

Data set [2] has as its system MCF7. Nature of the data set: Cytotoxicity against human MCF7 cells assessed as reduction in cell viability measured after 24 hrs by MTT assay. The data set is classed as functional, cell-based. Conditions: MCF7, 24 h.
Data set [3] deals with MCF7. Nature of the data set: Induction of mitochondrial outer membrane damage in human MCF7 cells assessed as morphological changes by measuring appearance of threadlike structure at IC50 measured after 24 hrs by mitotracker red based confocal microscopy. The format is cell-based.
The test system of data set [4] is MCF7. Nature of the data set: Induction of mitochondrial outer membrane damage in human MCF7 cells assessed as increase in mitochondrial depolarization by measuring reduction in red fluorescence measured after 24 hrs by TMRM dye based confocal microscopy. The data set is classed as cell-based. A digest of the protocol: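 Mitochondrial damage probe: after 24 h exposure MCF7 cells loaded with TMRM, which stains undamaged mitochondria and is effluxed after damage; red fluorescence read by confocal microscopy against non-treated cells.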

Data set [5] has as its system MCF7. Nature of the data set: Induction of mitochondrial outer membrane damage in human MCF7 cells assessed as morphological changes by measuring elongated mitochondria at IC50 measured after 24 hrs by mitotracker red based confocal microscopy. The data set is classed as cell-based.
Data set [6] concerns MCF7. Nature of the data set: Induction of ROS generation in human MCF7 cells assessed as increase in green fluorescence measured after 24 hrs by H2DCFDA dye based confocal microscopy relative to control. The format is functional. A digest of the protocol: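 After 24 h treatment, MCF7 cells stained with H2DCFDA, which reacts with sub-cellular ROS to give green fluorescent DCF; imaged by confocal microscopy; green signal expressed as fold over non-treated control cells.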

The nature of data set [7]: Cytotoxicity against human RPE-1 cells assessed as reduction in cell viability measured after 24 hrs by MTT assay. The format is toxicity, cell-based. To be noted: RPE-1 cells (TERT-RPE1).
Data set [8] concerns MCF7. Nature of the data set: Induction of apoptosis in human MCF7 cells assessed as reduction in Bcl-2 expression measured after 24 hrs by Western blot analysis. The data set is classed as functional, cell-based. A digest of the protocol:
(§1)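 MCF7 cells treated 24 h; whole-cell proteins separated by gel electrophoresis and Bcl-2 and caspase-3 detected by Western blot, compared with control cells.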

The subject of data set [9] is MCF7. Nature of the data set: Induction of apoptosis in human MCF7 cells assessed as increase in red fluorescence at IC50 measured after 24 hrs by propidium iodide staining based confocal laser scanning microscopy. The format is functional, cell-based. The gist of the method:
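Following 24 h treatment, MCF7 cells incubated with propidium iodide, which binds DNA of apoptotic and necrotic cells; red fluorescence read by confocal microscopy against non-treated cells.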

The subject of data set [10] is MCF7. Nature of the data set: Induction of apoptosis in human MCF7 cells assessed as reduction in caspase-3 expression measured after 24 hrs by Western blot analysis. The data set is classed as functional, cell-based. The gist of the method: as §1
For data set [11], the system named is MCF7. Nature of the data set: Induction of mitochondrial outer membrane damage in human MCF7 cells assessed as morphological changes by measuring appearance of fragmented punctate structure at IC50 measured after 24 hrs by mitotracker red based confocal microscopy. The format is cell-based.
The test system of data set [12] is MCF7. Briefly: Induction of ROS generation in human MCF7 cells assessed as increase in red fluorescence at IC50 measured after 24 hrs by MitoSox dye based confocal microscopy. The data set is classed as functional, cell-based. The gist of the method: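 MCF7 cells exposed 24 h, then stained with MitoSox, which gives red fluorescence with sub-cellular superoxide; signal compared with non-treated control cells by confocal microscopy.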

One may read the IC50 as the midpoint of a concentration-inhibition curve. `CC(C)Cc1ccc(C(C)C(=O)O)cc1` (stereo not drawn) [IBUPROFEN]: the result in the data set on MCF7 [1], in the data set with MCF7 [3], in the data set with MCF7 [4] and with MCF7 [5] was Active. The IC50 in the data set on MCF7 [2] was above 50 µM. The “fold change (FC)” value with MCF7 [6] was determined as 1.3. Moreover, the IC50 at 24 h in [7] was above 40 µM.
`COc1ccc([P+](CCCCCOC(=O)Cc2c(C)n(C(=O)c3ccc(Cl)cc3)c3ccc(OC)cc23)(c2ccc(OC)cc2)c2ccc(OC)cc2)cc1`: in the data set on MCF7 [2], the IC50 amounted to 4.5 µM. Besides, in data set [7], the IC50 at 24 h worked out at 35.2 µM.
In the case of `CC(C)Cc1ccc(C(C)C(=O)OCCCCC[P+](c2ccc(F)cc2)(c2ccc(F)cc2)c2ccc(F)cc2)cc1` (stereo not drawn), the IC50 with MCF7 [2] is above 50 µM. In data set [7], the IC50 at 24 h was 35 µM.
Taken in the same sequence, the figures for `COc1ccc2c(c1)c(CC(=O)OCCCCC[P+](c1ccc(F)cc1)(c1ccc(F)cc1)c1ccc(F)cc1)c(C)n2C(=O)c1ccc(Cl)cc1` were 25.7 µM and 11.2 µM.
With `COc1ccc2c(c1)c(CC(=O)OCCCCC[P+](c1ccccc1)(c1ccccc1)c1ccccc1)c(C)n2C(=O)c1ccc(Cl)cc1`, the result in the data set on MCF7 [8], in the data set on MCF7 [1], in the data set with MCF7 [9], in the data set with MCF7 [4], with MCF7 [10] and in the data set with MCF7 [11] was Active. Also, the result in the data set on MCF7 [12] was Active. The concentration for half-maximal inhibition (IC50) with MCF7 [2] amounted to 1 µM. In addition, in the data set with MCF7 [6], the “fold change (FC)” value was determined as 2.4. In addition, the 50% inhibitory concentration (IC50) at 24 h in data set [7] was determined as 22 µM.
Regarding `COc1ccc2c(c1)c(CC(=O)O)c(C)n2C(=O)c1ccc(Cl)cc1` [INDOMETHACIN], the result in the data set with MCF7 [8], in the data set on MCF7 [1], with MCF7 [3], in the data set on MCF7 [4], in the data set with MCF7 [10] and in the data set with MCF7 [5] was Active. For the same compound, the IC50 with MCF7 [2] was above 50 µM. In addition, the “fold change (FC)” value in the data set on MCF7 [6] is 2.4. The IC50 at 24 h in data set [7] was above 40 µM.
As for `COc1ccc2c(c1)c(CC(=O)OCCCCC[P+](c1ccc(C)cc1)(c1ccc(C)cc1)c1ccc(C)cc1)c(C)n2C(=O)c1ccc(Cl)cc1`, the concentration for half-maximal inhibition (IC50) with MCF7 [2] came out at 5.8 µM. Besides, the IC50 at 24 h in [7] worked out at 10.2 µM.
On to `COc1ccc([P+](CCCCCOC(=O)C(C)c2ccc(CC(C)C)cc2)(c2ccc(OC)cc2)c2ccc(OC)cc2)cc1` (stereo not drawn), for which the half-maximal inhibitory concentration (IC50) with MCF7 [2] is 32 µM. Moreover, the IC50 at 24 h in [7] is above 40 µM.
Consider `CC(C)Cc1ccc(C(C)C(=O)OCCCCC[P+](c2ccccc2)(c2ccccc2)c2ccccc2)cc1` (stereo not drawn), for which the result in the data set with MCF7 [8], in the data set on MCF7 [1], in the data set on MCF7 [9], with MCF7 [4], with MCF7 [10] and in the data set with MCF7 [11] was Active. In addition, in the data set with MCF7 [12], the result was Active. Moreover, in the data set with MCF7 [2], the IC50 turned out to be 10.3 µM. Further, in the data set with MCF7 [6], the “fold change (FC)” value is given as 3.2. In addition, the IC50 at 24 h in data set [7] is above 40 µM.
Turning to `Cc1ccc([P+](CCCCCOC(=O)C(C)c2ccc(CC(C)C)cc2)(c2ccc(C)cc2)c2ccc(C)cc2)cc1` (stereo not drawn), the IC50 with MCF7 [2] was found to be 25.6 µM. In [7], the IC50 at 24 h is above 40 µM.
